Active and inactive are the calls of the source. The calls are words filed in the database; no cut-off is given here.
Key:
[1] = tested on: T-24; test: Induction of apoptosis in human T24 cells assessed as viable cells at 20 uM after 24 hrs by annexin-V-FITC/propidium iodide staining-based flow cytometry (reference value: 93.5%); type: functional; conditions: T-24, 24 h, read-out: Activity
[2] = tested on: T-24; test: Induction of apoptosis in human T24 cells assessed as increase in intracellular ROS level at 5 to 20 uM after 24 hrs by DCFH/DA staining-based fluorescence microscopic analysis; type: functional, cell-based
[3] = Induction of apoptosis in human T24 cells assessed as caspase-3 upregulation after 24 hrs by qRT-PCR analysis; type: functional, cell-based; conditions: T-24
Method in brief: (§1)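 T24 cells treated at […] for 24 h before RNA extraction. SYBR Green qRT-PCR with 500 nM primers: 2 min at 50 C, 10 min at 95 C, then 40 cycles of 15 s at 95 C and 1 min at 60 C. Expression by the ΔCt method against actin, normalized to untreated cells; run in triplicate.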

[4] = Induction of apoptosis in human T24 cells assessed as tp53 upregulation after 24 hrs by qRT-PCR analysis; type: functional, cell-based; conditions: T-24
[5] = Induction of apoptosis in human T24 cells assessed as cytC upregulation after 24 hrs by qRT-PCR analysis; type: functional, cell-based; conditions: T-24; method in brief: as §1
[6] = Induction of apoptosis in human T24 cells assessed as caspase-8 upregulation at IC50 after 24 hrs by qRT-PCR analysis relative to control; type: functional, cell-based; conditions: T-24
[7] = Induction of apoptosis in human T24 cells assessed as cytC upregulation at IC50 after 24 hrs by qRT-PCR analysis relative to control; type: functional, cell-based; conditions: T-24
[8] = Induction of apoptosis in human T24 cells assessed as caspase-3 upregulation at IC50 after 24 hrs by qRT-PCR analysis relative to control; type: functional, cell-based; conditions: T-24
[9] = tested on: T-24; test: Induction of apoptosis in human T24 cells assessed as increase in Bax protein expression after 6 to 24 hrs by Western blotting analysis; type: functional, cell-based
[10] = tested on: T-24; test: Induction of apoptosis in human T24 cells assessed as increase in caspase-3 protein expression at 20 uM after 6 to 24 hrs by Western blotting analysis; type: functional, cell-based
[11] = tested on: T-24; test: Induction of apoptosis in human T24 cells assessed as increase in caspase-7 protein expression at 20 uM after 6 to 24 hrs by Western blotting analysis; type: functional, cell-based
[12] = Cell cycle arrest in human T24 cells assessed as accumulation at G2 phase at 5 uM after 48 hrs by Rnase A/propidium iodide staining-based flow cytometry (reference value: 3.58%); type: functional; conditions: T-24
Method in brief: (§2)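 T24 cells exposed to […] for 48 h, washed with ice-cold PBS, then fixed and permeabilized overnight in ice-cold 70% ethanol. RNase A (100 mg/mL) treatment at 37 C for 30 min, then PI staining (1 mg/mL) in the dark at 4 C for 30 min. Flow cytometry gave the percentage of cells in G1, S and G2 phase.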

[13] = Cell cycle arrest in human T24 cells assessed as accumulation at G1 phase at 10 uM after 48 hrs by Rnase A/propidium iodide staining-based flow cytometry (reference value: 34.43%); type: functional; conditions: T-24; method in brief: as §2
[14] = Cell cycle arrest in human T24 cells assessed as reduction in CDK4 level after 24 hrs by Western blotting analysis; type: functional, cell-based; conditions: T-24
Method in brief: (§3)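 T24 cells treated at […] for 24 h and lysed in ice-cold RIPA buffer with protease inhibitors and NaF. Protein measured by Bradford; 30 micrograms per lane run on 12% SDS-PAGE and transferred to PVDF. Blocked 2 h at room temperature, primary antibody overnight at 4 C, HRP secondary (1:2000) 1 h, chemiluminescence detection.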

[15] = Cell cycle arrest in human T24 cells assessed as reduction in Cyclin E level after 24 hrs by Western blotting analysis; type: functional, cell-based; conditions: T-24; method in brief: as §3
[16] = Cell cycle arrest in human T24 cells assessed as increase in p21 level after 24 hrs by Western blotting analysis; type: functional, cell-based; conditions: T-24; method in brief: as §3
[17] = Cytotoxicity against human T24 cells after 2 days by MTT assay; type: functional, cell-based; conditions: T-24, 48 h
Method in brief: (§4)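 Cells grown in medium with 10% heat-inactivated FBS at 37 C under 5% CO2. Compounds dissolved in medium with 1% DMSO; controls received 1% DMSO. After 2 days, MTT (10 mg/mL) added for 4 h, formazan dissolved in DMSO and absorbance read at 570/630 nm. Survival taken relative to negative control; IC50 by Bliss method (n = 5), at least three independent experiments.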

[18] = Cytotoxicity against human SKOV3 cells after 2 days by MTT assay; type: functional, cell-based; conditions: SK-OV-3, 48 h; method in brief: as §4
[19] = tested on: T-24; test: Induction of apoptosis in human T24 cells assessed as necrotic cells at 5 to 20 uM after 24 hrs by AO/EB staining-based fluorescence microscopic analysis; type: functional, cell-based
Method in brief: (§5)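 T24 cells seeded at 5 × 10^4 cells/mL on cover slips. Medium was replaced with fresh medium containing 10% FBS and compound at 5, 10 or 20 µM for 24 h. Cover slips were inverted onto AO/EB stain and viewed by fluorescence microscopy. Live cells score uniform green, early apoptotic green-yellow, late apoptotic orange, and necrotic orange without condensed chromatin. Untreated cells served as control.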

[20] = tested on: T-24; test: Induction of apoptosis in human T24 cells assessed as fragmented nuclei after 24 hrs by Hoechst 33258 staining-based fluorescence microscopic analysis relative to control; type: functional, cell-based
Method in brief: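 T24 cells on cover slips treated at […] for 24 h; untreated cells as control. Fixed in 4% paraformaldehyde for 10 min, PBS washes, Hoechst 33258 for 5 min. Nuclei imaged by fluorescence microscopy, excitation 350 nm, emission 460 nm.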

[21] = tested on: T-24; test: Induction of apoptosis in human T24 cells assessed as pycnosis at 5 to 20 uM after 24 hrs by AO/EB staining-based fluorescence microscopic analysis relative to control; type: functional, cell-based; method in brief: as §5
[22] = tested on: T-24; test: Induction of apoptosis in human T24 cells assessed as cell budding at 5 to 20 uM after 24 hrs by AO/EB staining-based fluorescence microscopic analysis relative to control; type: functional
[23] = tested on: T-24; test: Induction of apoptosis in human T24 cells assessed as loss of mitochondrial membrane potential at 5 to 20 uM after 24 hrs by JC-1 staining-based fluorescence microscopic analysis relative to control; type: functional, cell-based
Method in brief: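 T24 cells exposed 24 h at 5, 10 and 20 µM, then given an equal volume of JC-1 staining solution at 37 °C for 20 min and rinsed twice with PBS. Monomer (green, 515–545 nm) and aggregate (red, 570–600 nm) emissions were viewed by fluorescence microscopy. Depolarization was read as a rise in the green/red ratio against untreated control.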

[24] = tested on: T-24; test: Induction of apoptosis in human T24 cells assessed as late apoptotic cells at 5 uM after 24 hrs by annexin-V-FITC/propidium iodide staining-based flow cytometry (reference value: 2.08%); type: functional
[25] = tested on: T-24; test: Induction of apoptosis in human T24 cells assessed as early apoptotic cells at 10 uM after 24 hrs by annexin-V-FITC/propidium iodide staining-based flow cytometry (reference value: 2.74%); type: functional
[26] = tested on: T-24; test: Induction of apoptosis in human T24 cells assessed as necrotic cells at 10 uM after 24 hrs by annexin-V-FITC/propidium iodide staining-based flow cytometry (reference value: 1.66%); type: functional
[27] = tested on: T-24; test: Induction of apoptosis in human T24 cells assessed as early apoptotic cells at 20 uM after 24 hrs by annexin-V-FITC/propidium iodide staining-based flow cytometry (reference value: 2.74%); type: functional

## COc1ccc2c(c1)/C(=N\O)C(c1c[nH]c3ccc(OC)cc13)=N2
[1]
  viability at 20 µM: 58.1%
[2]
  Activity: Active
[3]
  Activity: Dose-dependent effect
[4]
  Activity: Dose-dependent effect
[5]
  Activity: Dose-dependent effect
[6]
  fold change (FC): 8.03
[7]
  fold change (FC): 8.09
[8]
  fold change (FC): 24.8
[9]
  Activity: Dose-dependent effect
[10]
  Activity: Active
[11]
  Activity: Active
[12]
  Activity: 3.11%
[13]
  Activity: 57%
[14]
  Activity: Dose-dependent effect
[15]
  Activity: Dose-dependent effect
[16]
  Activity: Dose-dependent effect
[17]
  IC50: 4.31 µM
[18]
  IC50: 12.5 µM
[19]
  Activity: inactive
[20]
  Activity: Dose-dependent effect
[21]
  Activity: Active
[22]
  Activity: Active
[23]
  Activity: Active
[24]
  Activity: 6.03%
[25]
  Activity: 11.9%
[26]
  Activity: 1.22%
[27]
  Activity: 32.7%
